Measured values taken from ChEMBL document CHEMBL3621200, “Toward the discovery of dual HCMV-VZV inhibitors: Synthesis, structure activity relationship analysis, and cytotoxicity studies of long chained 2-uracil-3-yl-N-(4-phenoxyphenyl)acetamides” (Bioorg Med Chem, 2015).
The source made the active and inactive calls. The calls are words filed in the database; no cut-off is given here.

What was measured:
[1] = system: Feline coronavirus; assay: Antiviral activity against Feline coronavirus; type: functional, organism-based
[2] = system: Mammalian orthoreovirus 1; assay: Antiviral activity against Reovirus 1; type: functional
[3] = system: Human betaherpesvirus 5; assay: Antiviral activity against human cytomegalovirus Davis infected in HEL cells assessed as reduction in viral plaque formation; type: functional, organism-based; conditions: Human betaherpesvirus 5, Davis
In short: (§1)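 Confluent HEL fibroblasts were infected with 100 PFU of HCMV in the presence of varying compound concentrations. Plaques were counted once plaque formation was complete in untreated infected controls.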

[4] = system: Sindbis virus; assay: Antiviral activity against Sindbis virus; type: functional, organism-based
[5] = system: Human alphaherpesvirus 1; assay: Antiviral activity against HSV1 KOS; type: functional, organism-based
In short: (§2)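 Confluent cell monolayers in 96-well plates were inoculated with 100 CCID50 of virus together with varying compound concentrations. Cytopathicity was scored once it reached completion in untreated infected controls.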

[6] = system: Influenza A virus; assay: Antiviral activity against Influenza A virus H1N1; type: functional, organism-based
In short: (§3)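 Confluent cell monolayers (HEL, Vero, HeLa or MDCK) in 96-well plates were infected with 100 CCID50 of virus in the presence of varying compound concentrations. Cytopathicity was scored once it reached completion in untreated infected controls.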

[7] = Cytotoxicity against human cytomegalovirus infected HEL cells assessed as alteration of cell morphology incubated for 3 days by microscopy; type: cell-based; conditions: HEL cells infected with human cytomegalovirus
In short: (§4)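 Cytotoxicity was given as the minimum cytotoxic concentration (MCC): the compound concentration causing a microscopically detectable change in HEL cell morphology.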

[8] = system: Human betaherpesvirus 5; assay: Antiviral activity against human cytomegalovirus AD169 infected in HEL cells assessed as reduction in viral plaque formation; type: functional, organism-based; conditions: Human betaherpesvirus 5, AD169, HEL; in short: as §1
[9] = system: Punta Toro virus; assay: Antiviral activity against Punta Toro virus; type: functional, organism-based
[10] = system: Vesicular stomatitis virus; assay: Antiviral activity against Vesicular stomatitis virus; type: functional, organism-based; in short: as §3
[11] = system: Human immunodeficiency virus 2; assay: Antiviral activity against HIV2 ROD infected in human CEM cells assessed as reduction in virus- induced cytopathicity incubated for 4 to 5 days by microscopy based virus syncytium formation assay; type: functional, organism-based; conditions: ISOLATE ROD, CCRF-CEM
In short: (§5)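 CEM cells at ~3 × 10^5 cells/mL, infected with 100 CCID50 of HIV per mL in the presence of compound dilutions. Incubated 4–5 days at 37 °C in humidified CO2. Syncytium (giant cell) formation scored by microscopy.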

[12] = system: Human immunodeficiency virus 1; assay: Antiviral activity against HIV1 3B infected in human CEM cells assessed as reduction in virus- induced cytopathicity incubated for 4 to 5 days by microscopy based virus syncytium formation assay; type: functional, organism-based; conditions: CCRF-CEM; in short: as §5
[13] = Cytotoxicity against Varicella zoster virus infected HEL cells assessed as alteration of cell morphology incubated for 3 days by microscopy; type: cell-based; conditions: human, HEL cells infected with Varicella zoster virus; in short: as §4
[14] = system: Human respirovirus 3; assay: Antiviral activity against Parainfluenza 3 virus; type: functional, organism-based
[15] = system: HEL; assay: Cytotoxicity against Varicella zoster virus infected HEL cells assessed as cell growth inhibition incubated for 3 days by coulter counter method; conditions: human, 72 h
[16] = system: Human alphaherpesvirus 2; assay: Antiviral activity against HSV2 Lyons; type: functional, organism-based; in short: as §2
[17] = system: Human herpesvirus 2 strain G; assay: Antiviral activity against HSV2 G Lyons; type: functional, organism-based
[18] = system: Influenza B virus; assay: Antiviral activity against Influenza B virus; type: functional, organism-based; in short: as §3
[19] = system: Coxsackievirus B4; assay: Antiviral activity against Human coxsackievirus B4; type: functional, organism-based
[20] = system: Influenza A virus H3N2; assay: Antiviral activity against Influenza A virus H3N2; type: functional, organism-based; in short: as §3
[21] = system: Vaccinia virus; assay: Antiviral activity against Vaccinia virus Lederle; type: functional, organism-based; conditions: Orthopoxvirus vaccinia; in short: as §3
[22] = system: HEL; assay: Cytotoxicity against human cytomegalovirus infected HEL cells assessed as cell growth inhibition incubated for 3 days by coulter counter method; type: cell-based; conditions: 72 h
In short: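 HEL cells were seeded at 5 × 10^3 cells/well and left to adhere and proliferate for 24 h, then compound-containing medium was added. After 3 days at 37 °C, cells were counted with a Coulter counter.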

[23] = Selectivity index, ratio of CC50 for human cytomegalovirus Davis infected HEL cells to EC50 for human cytomegalovirus Davis; type: toxicity, cell-based; conditions: HEL cells infected with human cytomegalovirus Davis, read-out: Ratio CC50/EC50
[24] = Selectivity index, ratio of CC50 for human cytomegalovirus AD169 infected HEL cells to EC50 for human cytomegalovirus AD169; type: toxicity, cell-based; conditions: HEL cells infected with human cytomegalovirus AD169, read-out: Ratio CC50/EC50

Row | Structure (SMILES) | inhibition [1] | inhibition [2] | EC50 [3] [µM] | inhibition [4] | inhibition [5] | inhibition [6] | MCC at 72 h [7] [µM] | inhibition [9] | inhibition [10] | inhibition [11] | inhibition [12] | MCC at 72 h [13] [µM] | inhibition [14] | inhibition [16] | inhibition [17] | inhibition [18] | inhibition [19] | inhibition [20] | inhibition [21] | CC50 [22] [µM] | other results
1 | O=C(Cn1c(=O)ccn(CCCCCCCCOc2ccc(Br)cc2)c1=O)Nc1ccc(Oc2ccccc2)cc1 | inactive | inactive | < 0.032 | inactive | inactive | inactive | ≥ 0.16 | inactive | inactive | inactive | inactive | 0.8 | inactive | inactive | inactive | inactive | inactive | inactive | inactive | – | EC50 [8]: < 0.032 µM; CC50 [15]: 11.7 µM
2 | CN(C(=O)Cn1c(=O)ccn(CCCCCOc2ccc(Br)cc2)c1=O)c1ccc(Oc2ccccc2)cc1 | inactive | inactive | 1.29 | inactive | inactive | inactive | ≥ 4 | inactive | inactive | inactive | inactive | ≥ 100 | inactive | inactive | inactive | inactive | inactive | inactive | inactive | 6.1 | EC50 [8]: 0.98 µM; CC50 [15]: 6 µM
3 | O=C(Cn1c(=O)ccn(CCCCCCOc2ccc(Br)cc2)c1=O)Nc1ccc(Oc2ccccc2)cc1 | inactive | inactive | 0.2 | inactive | inactive | inactive | 4 | inactive | inactive | inactive | inactive | 4 | inactive | inactive | inactive | inactive | inactive | inactive | inactive | 11.7 | EC50 [8]: 0.29 µM; CC50 [15]: 11.7 µM
4 | O=C(Cn1c(=O)ccn(CCCCCOc2ccc(Br)cc2)c1=O)Nc1ccc(Oc2ccccc2)cc1 | inactive | inactive | 0.97 | inactive | inactive | inactive | 20 | inactive | inactive | inactive | inactive | > 100 | inactive | inactive | inactive | inactive | inactive | inactive | inactive | 8.7 | selectivity ratio [23]: 9; CC50 [15]: 8.7 µM; selectivity ratio [24]: 9
5 | O=C(Cn1c(=O)ccn(CCCOc2ccc(Br)cc2)c1=O)Nc1ccc(Oc2ccccc2)cc1 | inactive | inactive | 3.9 | inactive | inactive | inactive | ≥ 100 | inactive | inactive | inactive | inactive | ≥ 100 | inactive | inactive | inactive | inactive | inactive | inactive | inactive | 15.2 | CC50 [15]: 15.2 µM
6 | O=c1[nH]c(=O)n([C@H]2C[C@H](O)[C@@H](CO)O2)cc1/C=C/Br [BRIVUDINE] | – | – | – | – | – | – | – | – | – | – | – | > 300 | – | – | – | – | – | – | – | – | CC50 [15]: ≥ 79.3 µM
7 | O=C(Cn1c(=O)ccn(CCCCOc2ccc(Br)cc2)c1=O)Nc1ccc(Oc2ccccc2)cc1 | inactive | inactive | 1.64 | inactive | inactive | inactive | ≥ 20 | inactive | inactive | inactive | inactive | > 100 | inactive | inactive | inactive | inactive | inactive | inactive | inactive | 7.7 | EC50 [8]: 1.79 µM; CC50 [15]: 7.7 µM
8 | O=C(Cn1c(=O)ccn(CCCCCOc2ccc(Br)cc2)c1=O)Nc1ccc(C(=O)c2ccccc2)cc1 | inactive | inactive | 1.64 | inactive | inactive | inactive | ≥ 20 | inactive | inactive | inactive | inactive | > 100 | inactive | inactive | inactive | inactive | inactive | inactive | inactive | 5.8 | EC50 [8]: 1.79 µM
9 | O=C(Cn1c(=O)ccn(CCCCOCc2ccc(Br)cc2)c1=O)Nc1ccc(Oc2ccccc2)cc1 | inactive | inactive | ≥ 1.2 | inactive | inactive | inactive | ≥ 4 | inactive | inactive | inactive | inactive | > 100 | inactive | inactive | inactive | inactive | inactive | inactive | inactive | 4.8 | EC50 [8]: 1.8 µM
10 | N#Cc1ccc(OCCCCCn2ccc(=O)n(CC(=O)Nc3ccc(Oc4ccccc4)cc3)c2=O)cc1 | inactive | inactive | 0.44 | inactive | inactive | inactive | ≥ 4 | inactive | inactive | inactive | inactive | > 100 | inactive | inactive | inactive | inactive | inactive | inactive | inactive | 4.9 | EC50 [8]: 0.53 µM
